Consider one compound from publication PMC10405225 (Cancer chemotherapy and pharmacology, 2022).

The subject of data set [1] is SUP-T1 T-ALL cells. As to the kind of experiment: Cell cytotoxicity assay. Type of data set: cell-based, Human. In short, it runs like this:
(§1)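 Human T-ALL lines grown in RPMI with 10% or 20% FBS at 37°C, 5% CO2. Plated 2×10^3–2×10^4 cells/well depending on doubling time, in quadruplicate. Test compound added from DMSO (≥1:1000 into medium) at varying concentrations; DMSO vehicle control. Exposure 48 h, then CCK-8 for 4 h at 37°C and A450 read. % survival derived; ≥3 independent experiments, mean ± SE.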

Data set [2] addresses BCL-XL (Homo sapiens, UniProt Q07817). As to the kind of experiment: BCL-XL degradation by western blot densitometry in SUP-T1 cells. In kind it is cell-based. The conditions noted are these: read-out: DC50 (concentration that degraded 50% of BCL-XL protein), 24 hrs of DT2216, western blot densitometry. Background: In western blotting, separated proteins are transferred to a membrane and probed.

Data set [3] deals with PEER T-ALL cells. As to the kind of experiment: Cell cytotoxicity assay. Type of data set: cell-based. The settings on record: Homo sapiens, 48 h. In short, it runs like this: as §1
For data set [4] the following is noted: intratumoral, T-ALL xenograft in immunodeficient mice ref 8; cited from earlier work.
The subject of data set [5] is BCL-2 or MCL-1. In kind it is cell-based, Human. In short, it runs like this:
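T-ALL cells were lysed before and after test-compound exposure. Western blots of 10 µg lysate were probed for BCL-2 and MCL-1, with β-actin as loading control. Band intensities were measured by densitometry and normalized to β-actin. Each blot was done twice with distinct protein preparations.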

Data set [6] has as its system T-ALL cell lines other than SUP-T1. Description: Cell cytotoxicity assay. In kind it is cell-based. The conditions noted are these: Homo sapiens, SUP-T1, 48 h. In short, it runs like this: as §1

Molecules are shown by their SMILES.

Sequence of BCL-XL (Q07817 whole entry): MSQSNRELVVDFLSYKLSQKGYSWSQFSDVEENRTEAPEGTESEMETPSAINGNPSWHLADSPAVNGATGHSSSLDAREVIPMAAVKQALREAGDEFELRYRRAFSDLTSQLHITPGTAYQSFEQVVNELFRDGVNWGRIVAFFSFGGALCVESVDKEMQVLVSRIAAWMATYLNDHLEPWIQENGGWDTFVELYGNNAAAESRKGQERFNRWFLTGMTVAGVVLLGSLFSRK

By IC50 is commonly meant the point on the concentration scale where inhibition reaches its midpoint. Higher therefore signals a need for much substance. In the case of `Cc1ncsc1-c1ccc([C@H](C)NC(=O)[C@@H]2C[C@@H](O)CN2C(=O)[C@@H](NC(=O)CCCCCC(=O)N2CCN(CC[C@H](CSc3ccccc3)Nc3ccc(S(=O)(=O)NC(=O)c4ccc(N5CCN(CC6=C(c7ccc(Cl)cc7)CCC(C)(C)C6)CC5)cc4)cc3S(=O)(=O)C(F)(F)F)CC2)C(C)(C)C)cc1` [DT2216], the IC50 in data set [1] (48 hrs) is 1490 nM; in data set [1] (Homo sapiens, SUP-T1, 48 h), above 800 nM; in data set [3], 305 nM; in data set [6], below 800 nM. In addition, the DC50 in data set [2] came to 131 nM. Also, the “DT2216 level achieved within a T-ALL xenografted tumor in vivo” value in data set [4] is 800 nM. For the same compound, in data set [5] (any of the 13 T-ALL cell lines), the “Induction of BCL-2 or MCL-1 expression by DT2216” value is “not induced”. For the same compound, the “Change in BCL-2 or MCL-1 protein levels after exposure to DT2216” value in data set [5] (resistant SUP-T1 cells) was “no change”.
